Results on 16 molecules are retold here after ChEMBL document CHEMBL4725346, “Syntheses and Evaluation of New Bisacridine Derivatives for Dual Binding of G-Quadruplex and i-Motif in Regulating Oncogene c-myc Expression” (J Med Chem, 2020).

Calls of active or inactive are those of the source. The calls are words filed in the database; no cut-off is given here.

Assay [1] is described as follows: Stabilization of 5'-FAM/3'-TAMRA labeled c-myc promoter i-motif DNA FPy33T (unknown origin) assessed as change in melting temperature at 1 uM by FRET assay (reference value: 53.2 degreeC). The method in brief: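 FRET melting of dual FAM/TAMRA-labelled FPy33T annealed in 1× BPES (30 mM potassium phosphate, 1 mM EDTA, 100 mM KCl), pH 5.5. Final 0.2 µM DNA with or without ligand. Excitation 470 nm, emission 530 nm, read every 1 °C over 37–99 °C. ΔTm taken against DNA alone.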

The nature of assay [2]: Binding affinity to 5'-biotin labeled c-myc promoter i-motif DNA Py33 (unknown origin) by surface plasmon resonance method. The method in brief: (§1)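 SPR: 5'-biotin DNA diluted to 1 μM and captured (1000 RU) on a sensor chip, with a blank cell as reference. Running buffers: Py33 in 20 mM MES pH 5.8, 100 mM KCl, 0.05% Tween-20; Pu27 and duplex in 50 mM Tris-HCl pH 7.4, 100 mM KCl. Six ligand concentrations serially diluted from DMSO stock. Association 260 s, dissociation 300 s at 25 °C; NaOH regeneration; blank sensorgrams subtracted.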

Assay [3] has as its system Quadruplex DNA. Kind of assay: Stabilization of 5'-FAM/3'-TAMRA labeled c-myc promoter G-quadruplex DNA FPu22T (unknown origin) assessed as change in melting temperature at 1 uM by FRET assay (reference value: 66.5 degreeC). In kind it is nucleic-acid assay. The method in brief: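 FRET melting of dual FAM/TAMRA-labelled FPu22T annealed in 10 mM Tris-HCl pH 7.4 with KCl. Final 0.2 µM DNA with or without ligand. Excitation 470 nm, emission 530 nm, read every 1 °C over 37–99 °C on a real-time PCR cycler. ΔTm = Tm(DNA+ligand) − Tm(DNA).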

Assay [4] can be described thus: Stabilization of 5'-FAM/3'-TAMRA labeled hairpin DNA F10T (unknown origin) assessed as change in melting temperature at 1 uM by FRET assay (reference value: 59.1 degreeC).
Assay [5] addresses Quadruplex DNA. Nature of the assay: Binding affinity to 5'-biotin labeled c-myc promoter G-quadruplex DNA Pu27 (unknown origin) by surface plasmon resonance method. In kind it is nucleic-acid assay. The method, boiled down:
as §1

In assay [6] the test system is Huh-7. Nature of the assay: Antiproliferative activity against human Huh-7 cells after 48 hrs by MTT assay. As to conditions: Huh-7, 48 h. In kind it is functional, cell-based. The method, boiled down: (§2)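 Cells seeded at 5.0×10^3 per well, pre-incubated 12 h at 37 °C, 5% CO2, then exposed to compounds for 48 h; DMSO-only control. MTT (2.5 mg/mL) added for 4 h, formazan dissolved in DMSO, absorbance at 570 nm. Each dose tested in triplicate; IC50 from percentage survival relative to negative control.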

Assay [7] has as its system SiHa. Nature of the assay: Antiproliferative activity against human SiHa cells after 48 hrs by MTT assay. The class given is functional, cell-based. The method in brief:
as §2

For assay [8], the system named is A549. Kind of assay: Antiproliferative activity against human A549 cells after 48 hrs by MTT assay. The class given is functional, cell-based. As to conditions: A549, 48 h. The method, boiled down:
as §2

Assay [9] addresses dsDNA. Nature of the assay: Binding affinity to 5'-biotin labeled duplex DNA (unknown origin) by surface plasmon resonance method. The class given is nucleic-acid assay. The method in brief:
as §1

Assay [10] concerns HeLa. Nature of the assay: Antiproliferative activity against human Hela cells after 48 hrs by MTT assay. The class given is functional, cell-based. The method in brief:
as §2

The subject of assay [11] is U2OS. Nature of the assay: Antiproliferative activity against human U2OS cells after 48 hrs by MTT assay. In kind it is functional, cell-based. The method in brief:
as §2

The subject of assay [12] is A-375. Kind of assay: Antiproliferative activity against human A-375 cells after 48 hrs by MTT assay. As to conditions: A-375, 48 h. In kind it is functional, cell-based. The method, boiled down:
as §2

Assay [13] addresses ssDNA. Kind of assay: Binding affinity to 5'-biotin labeled single-stranded DNA Py33 (unknown origin) by surface plasmon resonance method. In kind it is nucleic-acid assay.
The test system of assay [14] is HCT-116. Nature of the assay: Antiproliferative activity against human HCT-116 cells after 48 hrs by MTT assay. In kind it is functional, cell-based. Particulars: HCT-116, 48 h. The method, boiled down: as §2
Assay [15] deals with Quadruplex DNA. Kind of assay: Stabilization of c-myc promoter G-quadruplex DNA Pu27 (unknown origin) in pH 7.4 Tris-HCl buffer by CD spectroscopy. The class given is nucleic-acid assay. The method, boiled down: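 Pu27 at 1 µM in 10 mM Tris-HCl pH 7.4, with or without ligand. Annealed at 95 °C for 5 min, cooled to room temperature, stored at 4 °C overnight. CD spectra taken in a 4 mm cuvette over 230–350 nm, three scans averaged, smoothed and buffer-baseline corrected.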

With `Cc1ccc2nc3ccccc3c(NCCCCCCNc3c4ccccc4nc4ccc(C)cc34)c2c1`, the ΔTm was 1.2 °C in assay [1], 10 °C in assay [3] and 1.7 °C in [4]. The figures for the Kd in assay [2] and in [5] were 25100 nM and 14300 nM, respectively.
On to `Cc1ccc2nc3ccccc3c(NCCCN(C)CCCNc3c4ccccc4nc4ccc(C)cc34)c2c1`, for which the IC50 was 190 nM in assay [6]; 490 nM in [7]; 1160 nM in assay [8]; 370 nM in assay [10]; 2040 nM in assay [11]; 230 nM in [12]. The molecule also registered an IC50 in assay [14] of 1950 nM. Moreover, the ΔTm in assay [1] amounted to 6.4 °C; in [3] it was 12.1 °C; in [4] it was 6.2 °C. In addition, the Kd stood at 10700 nM in [2], 16400 nM in assay [9], 6900 nM in [5] and 8910 nM in assay [13].
Take `Cc1ccc2nc3ccccc3c(NCCCCCCCNc3c4ccccc4nc4ccc(C)cc34)c2c1`: the ΔTm in assay [1] came out at 3.4 °C; in assay [3] it was 15.3 °C; in assay [4], 3.6 °C. Further, the Kd in assay [9] came out at 24800 nM; in [5] it was 10300 nM.
For the molecule `Cc1ccc2nc3ccccc3c(NCCCCCNc3c4ccccc4nc4ccc(C)cc34)c2c1`, the IC50 in assay [6] was determined as 3670 nM; in assay [7], 2520 nM; in assay [8] it was 830 nM; in [10], 1650 nM; in [11], 1420 nM; in assay [12], 1830 nM. The IC50 in assay [14] is 1680 nM. For the same molecule, the ΔTm amounted to 0.2 °C in assay [1], 11.4 °C in assay [3] and 1.9 °C in assay [4]. In addition, the Kd in [2] is 14500 nM; in assay [5], 16300 nM; in [13] it was 26100 nM.
For the molecule `c1ccc2c(NCCCNc3c4ccccc4nc4ccccc34)c3ccccc3nc2c1`, the IC50 is 5560 nM in assay [6]; 3060 nM in [7]; 1730 nM in assay [8]; 2620 nM in assay [10]; 1600 nM in [11]; 2050 nM in assay [12]. Moreover, in assay [14], the IC50 amounted to 3510 nM. The ΔTm is 1.3 °C in assay [1], 14 °C in assay [3] and 2.2 °C in assay [4]. The dissociation constant Kd in assay [9] was found to be 10100 nM; in assay [5] it was 4300 nM; in assay [13] it was 13700 nM.
Regarding `c1ccc2c(NCCOCCOCCNc3c4ccccc4nc4ccccc34)c3ccccc3nc2c1`, the outcome in [15] was Active. In addition, the IC50 in [6] stood at 870 nM; in assay [7], 2260 nM; in assay [8], 1140 nM; in [10], 240 nM; in assay [11], 330 nM; in assay [12] it was 220 nM. In addition, in assay [14], the IC50 turned out to be 510 nM. Further, the ΔTm in assay [1] is 0.1 °C; in [3] it was 10.6 °C; in [4], 3.4 °C. Further, the Kd in [2] was 16000 nM; in [9], 5800 nM; in assay [5] it was 9300 nM.
With `COC(=O)c1ccc2nc3ccc(C)cc3c(NCCCNCCNCCCNc3c4cc(C)ccc4nc4ccc(C(=O)OC)cc34)c2c1`, the results for the ΔTm in [1], in assay [3] and in [4] were 2 °C, 8.6 °C and 4.8 °C, respectively. Moreover, the Kd in assay [2] came to 3800 nM; in assay [9], 11800 nM; in [5], 2900 nM.
Turning to `Cc1ccc2nc3ccc(C)cc3c(NCCCCCCCNc3c4cc(C)ccc4nc4ccc(C)cc34)c2c1`, the ΔTm in assay [1] came to 1.4 °C; in [3], 15.7 °C; in [4], 1.8 °C. The Kd in assay [9] is 10700 nM; in [5] it was 6100 nM; in assay [13], 8800 nM.
Take `Cc1ccc2nc3ccc(C)cc3c(NCCCCCCNc3c4cc(C)ccc4nc4ccc(C)cc34)c2c1`: the ΔTm in assay [1] came to 10.1 °C; in assay [3], 16.8 °C; in assay [4], 2.7 °C. For the same molecule, the Kd in assay [2] worked out at 12400 nM; in assay [5], 1100 nM; in assay [13], 4700 nM.
As for `Cc1ccc2nc3ccc(C)cc3c(NCCCN(C)CCCNc3c4cc(C)ccc4nc4ccc(C)cc34)c2c1`, the IC50 was determined as 270 nM in assay [6]; 370 nM in assay [7]; 520 nM in [8]; 850 nM in assay [10]; 440 nM in [11]; 130 nM in assay [12]. The molecule also returned an IC50 in [14] of 2470 nM. Moreover, the ΔTm in [1] came to 4.5 °C; in assay [3], 15.6 °C; in assay [4] it was 3.8 °C. Also, the Kd in [2] was determined as 10500 nM; in [9], 22200 nM; in [5], 5500 nM; in assay [13] it was 13900 nM.
Turning to `c1ccc2c(NCCCCCCCNc3c4ccccc4nc4ccccc34)c3ccccc3nc2c1`, the ΔTm amounted to 0.6 °C in [1], 8.8 °C in [3] and 9.3 °C in [4]. The Kd is 7400 nM in assay [9], 11600 nM in assay [5] and 14700 nM in assay [13].
As to `Cc1ccc2nc3ccccc3c(NCCCCNc3c4ccccc4nc4ccc(C)cc34)c2c1`, the IC50 in assay [6] worked out at 3290 nM; in assay [7] it was 2440 nM; in assay [8], 320 nM; in assay [10] it was 1360 nM; in assay [11], 790 nM; in assay [12] it was 920 nM. Also, the IC50 in assay [14] came to 910 nM. For the same molecule, the results for the ΔTm in assay [1], in assay [3] and in [4] were 0.4 °C, 13.9 °C and 2 °C, respectively. Besides, in [5], the Kd was found to be 1600 nM.
As for `Cc1ccc2nc3ccc(C)cc3c(NCCCCCNc3c4cc(C)ccc4nc4ccc(C)cc34)c2c1`, the IC50 in assay [6] amounted to 2810 nM; in assay [7] it was 1660 nM; in [8], 720 nM; in assay [10], 660 nM; in assay [11] it was 1330 nM; in assay [12] it was 510 nM. In assay [14], inhibition was half-maximal at 950 nM (IC50). Further, the ΔTm in [1] is 1 °C; in assay [3] it was 11 °C; in assay [4] it was 2.7 °C. Besides, the figures for the Kd in assay [9], in [5] and in assay [13] were 33600 nM, 7300 nM and 23700 nM, respectively.
With `Cc1ccc2nc3ccc(C)cc3c(NCCCNc3c4cc(C)ccc4nc4ccc(C)cc34)c2c1`, the IC50 turned out to be 6200 nM in assay [6]; 3820 nM in [7]; 1710 nM in assay [8]; 1360 nM in [10]; 2940 nM in assay [11]; 2480 nM in assay [12]. This molecule also returned an IC50 in [14] of 6250 nM. Further, the ΔTm was determined as 2.4 °C in assay [1], 14.1 °C in assay [3] and 0.7 °C in [4]. The Kd was 35400 nM in assay [9] and 9200 nM in assay [5].
`CN(CCCNc1c2ccccc2nc2ccccc12)CCCNc1c2ccccc2nc2ccccc12`: the IC50 in assay [6] worked out at 800 nM; in assay [7] it was 2510 nM; in [8], 350 nM; in assay [10], 340 nM; in assay [11] it was 130 nM; in assay [12], 120 nM. Also, the IC50 in [14] stood at 190 nM. In addition, the ΔTm amounted to 7.3 °C in assay [1], 7.7 °C in assay [3] and 10.8 °C in assay [4]. Also, the Kd is 9100 nM in assay [2], 8100 nM in [9] and 18300 nM in assay [5].
Consider `Cc1ccc2nc3ccc(C)cc3c(NCCCCNc3c4cc(C)ccc4nc4ccc(C)cc34)c2c1`, for which the IC50 in [6] stood at 2680 nM; in [7], 3700 nM; in [8] it was 470 nM; in assay [10], 1470 nM; in assay [11], 550 nM; in assay [12], 1920 nM. This molecule also displayed an IC50 in assay [14] of 2060 nM. For the same molecule, the ΔTm in assay [1] was determined as 9.1 °C; in assay [3] it was 10.4 °C; in [4] it was 0.8 °C. For the same molecule, the Kd in assay [2] stood at 16000 nM; in [5] it was 2900 nM; in [13] it was 6800 nM.
